# ChEMBL document CHEMBL1765040, “Synthesis and antiviral activity of N9-[3-fluoro-2-(phosphonomethoxy)propyl] analogues derived from N6-substituted adenines and 2,6-diaminopurines” (Bioorg Med Chem, 2011)
# Active and inactive are the calls of the source. The rule behind the calls is not given here.
# How the values were obtained:
# [1] = tested on: Human immunodeficiency virus 1; assay: Antiviral activity against HIV1 3B infected in human CEM cells assessed as inhibition of virus-induced syncytium formation after 4 to 5 days by microscopic analysis; assay type: functional, organism-based; conditions: Human immunodeficiency virus 1, 3B, CCRF-CEM
# Procedure, shortened: (§1)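 CEM cells (~3 × 10^5 cells/mL) infected with 100 CCID50 per mL of HIV-1(IIIB) or HIV-2(ROD), with compound dilutions; 4–5 days at 37 °C, humidified CO2 atmosphere. Giant (syncytium) cell formation scored microscopically; EC50 is the concentration inhibiting giant cell formation by 50%.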
# [2] = tested on: Human immunodeficiency virus 2; assay: Antiviral activity against HIV2 ROD infected in human CEM cells assessed as inhibition of virus-induced syncytium formation after 4 to 5 days by microscopic analysis; assay type: functional, organism-based; conditions: Human immunodeficiency virus 2, ISOLATE ROD, CCRF-CEM; procedure, shortened: as §1
# [3] = tested on: Moloney murine sarcoma virus; assay: Antiviral against Moloney murine sarcoma virus infected in mouse C3H/3T3 cells assessed as inhibition of virus-induced cell transformation after 6 days post infection by microscopic analysis; assay type: functional, organism-based; conditions: C3H/3T3, 144 h
# Procedure, shortened: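 Murine embryo fibroblast C3H/3T3 monolayers infected with 75 focus-forming units of MSV, with test compound; transformation examined microscopically at day 6 postinfection. EC50 is the concentration inhibiting MSV-induced transformation by 50%.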
# [4] = Cytotoxicity against human CEM cells assessed as inhibition of cell proliferation after 72 hrs by coulter counter analysis; assay type: cell-based, CCRF-CEM
# Procedure, shortened: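 CEM cells, (5–7.5) × 10^4 per well, with test compound, grown 72 h at 37 °C in humidified CO2 atmosphere; cells counted by Coulter counter. IC50 is the concentration inhibiting proliferation by 50%.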
# [5] = Cytotoxicity against human CEM cells assessed as minimum concentration required for morphological alteration by microscopic analysis; assay type: cell-based, CCRF-CEM
# [6] = target: N6-methyl-AMP deaminase, ADAL (Homo sapiens) (UniProt Q6DHV7); assay: Activity at human recombinant N6-methyl-AMP deaminase assessed as reaction rate after 60 mins by HPLC analysis
# [7] = tested on: Human immunodeficiency virus 1; assay: Antiviral activity against HIV1 infected in human MT4 cells assessed as inhibition of virus-induced cytopathicity; assay type: functional, organism-based; conditions: Human immunodeficiency virus 1, MT4
# [8] = Cytotoxicity against human MT4 cells; assay type: cell-based
# Sequence of N6-methyl-AMP deaminase, ADAL (Homo sapiens) (Q6DHV7 whole entry, looked up): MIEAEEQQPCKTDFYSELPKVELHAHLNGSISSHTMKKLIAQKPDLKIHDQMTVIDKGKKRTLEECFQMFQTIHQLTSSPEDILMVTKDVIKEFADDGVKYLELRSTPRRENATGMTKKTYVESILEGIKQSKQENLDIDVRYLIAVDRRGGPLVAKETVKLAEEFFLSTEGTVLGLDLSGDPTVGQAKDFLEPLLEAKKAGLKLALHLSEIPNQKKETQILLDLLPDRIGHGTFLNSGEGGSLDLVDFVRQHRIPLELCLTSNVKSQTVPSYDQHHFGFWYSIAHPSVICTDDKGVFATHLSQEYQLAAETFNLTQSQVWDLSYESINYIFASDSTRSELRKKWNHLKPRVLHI
SMILES,EC50 [1] [µM],EC50 [2] [µM],EC50 [3] [µM],Activity [6],CC50 at 72 h [4] [µM],MCC [5] [µM],EC50 [7] [µM],CC50 [8] [µM]
C=CCNc1nc(N)nc2c1ncn2C[C@H](CF)OCP(=O)(O)O,18,36,69,5.64 nmol/min/mg,> 278,> 100,,
C[C@H](Cn1cnc2c(N)ncnc21)OCP(=O)(O)O [TENOFOVIR ANHYDROUS],4.6,3.2,,,> 250,> 100,,
Nc1ncnc2c1ncn2CCOCP(=O)(O)O [ADEFOVIR],7.4,7,2.1,,≥ 250,≥ 100,,
Nc1nc(N)c2ncn(C[C@@H](CF)OCP(=O)(O)O)c2n1,,,,,,,15,> 300
Nc1nc(NC2CC2)c2ncn(C[C@@H](CF)OCP(=O)(O)O)c2n1,25.5,11.1,6.9,1.98 nmol/min/mg,> 278,> 100,,
Nc1nc(O)c2ncn(C[C@@H](CF)OCP(=O)(O)O)c2n1,,,,,,,3.9,103
Nc1nc(N2CCCC2)c2ncn(C[C@H](CF)OCP(=O)(O)O)c2n1,> 100,> 100,> 100,,> 100,> 100,,
CN(C)c1nc(N)nc2c1ncn2C[C@@H](CF)OCP(=O)(O)O,> 255,115,45,8.07 nmol/min/mg,> 255,> 100,,
Nc1nc(N2CCCC2)c2ncn(C[C@@H](CF)OCP(=O)(O)O)c2n1,> 100,> 100,> 20,,> 100,≥ 100,,
CCN(CC)c1nc(N)nc2c1ncn2C[C@@H](CF)OCP(=O)(O)O,> 100,> 100,> 100,,> 100,> 100,,
CCN(CC)c1nc(N)nc2c1ncn2C[C@H](CF)OCP(=O)(O)O,> 100,> 100,> 100,,> 100,> 100,,
Nc1nc(O)c2ncn(C[C@H](CF)OCP(=O)(O)O)c2n1,,,,,,,5.9,> 300
CN(C)c1nc(N)nc2c1ncn2C[C@H](CF)OCP(=O)(O)O,51.7,103,> 20,23.6 nmol/min/mg,> 287,≥ 100,,
Nc1nc(N)c2ncn(C[C@H](CF)OCP(=O)(O)O)c2n1,,,,,,,4.3,> 300
Nc1nc(NC2CC2)c2ncn(C[C@H](CF)OCP(=O)(O)O)c2n1,14.2,22.8,50,64.5 nmol/min/mg,> 278,> 100,,

# More lines, main results first:
EC50 [1] [µM],EC50 [2] [µM],EC50 [3] [µM],Activity [6],SMILES,CC50 at 72 h [4] [µM],MCC [5] [µM],EC50 [7] [µM],CC50 [8] [µM]
> 100,> 100,> 100,,COCCNc1nc(N)nc2c1ncn2C[C@H](CF)OCP(=O)(O)O,> 100,> 100,,
> 100,> 100,> 100,,CN(C)CCNc1nc(N)nc2c1ncn2C[C@@H](CF)OCP(=O)(O)O,> 100,> 100,,
> 53,,,,CN(C)CCNc1nc(N)nc2c1ncn2C[C@H](CF)OCP(=O)(O)O,> 53,,,
> 247,> 247,> 100,inactive,C=CCNc1nc(N)nc2c1ncn2C[C@@H](CF)OCP(=O)(O)O,> 247,> 100,,
41.4,22.4,> 100,4.17 nmol/min/mg,CCCNc1nc(N)nc2c1ncn2C[C@H](CF)OCP(=O)(O)O,> 276,> 100,,
> 276,> 276,> 100,inactive,CCCNc1nc(N)nc2c1ncn2C[C@@H](CF)OCP(=O)(O)O,> 276,≥ 100,,
> 100,> 100,> 100,,COCCNc1nc(N)nc2c1ncn2C[C@@H](CF)OCP(=O)(O)O,> 100,> 100,,
